Laboratory results as given in ChEMBL document CHEMBL3758076, “Azaphilones from an Acid Mine Extremophile Strain of a Pleurostomophora sp” (J Nat Prod, 2015).
The source made the active and inactive calls. The calls are words filed in the database; no cut-off is given here.

Columns and labels:
[1] = tested on: RPMI-8226; assay: Cytotoxicity against human RPMI8226 cells at 1 to 10 uM after 72 hrs by Alamar Blue viability assay; type: functional, cell-based
[2] = tested on: CCRF-CEM; assay: Cytotoxicity against human CCRF-CEM cells at 1 to 10 uM after 72 hrs by Alamar Blue viability assay; type: functional, cell-based
[3] = tested on: SR; assay: Cytotoxicity against human SR cells after 96 hrs by Hoechst-staining based nuclei image analysis; type: functional
[4] = tested on: RPMI-8226; assay: (§1) Cytotoxicity against human RPMI8226 cells after 96 hrs by Hoechst-staining based nuclei image analysis; type: functional
[5] = tested on: MOLT-4; assay: (§2) Cytotoxicity against human MOLT4 cells after 96 hrs by Hoechst-staining based nuclei image analysis; type: functional
[6] = tested on: LOX IMVI; assay: Cytotoxicity against human LOXIMVI cells after 96 hrs by Hoechst-staining based nuclei image analysis; type: functional
[7] = tested on: LOX IMVI; assay: Cytotoxicity against human LOXIMVI cells at 1 to 10 uM after 72 hrs by Alamar Blue viability assay; type: functional, cell-based
[8] = tested on: MOLT-4; assay: Cytotoxicity against human MOLT4 cells at 1 to 10 uM after 72 hrs by Alamar Blue viability assay; type: functional, cell-based
[9] = tested on: SR; assay: Cytotoxicity against human SR cells at 1 to 10 uM after 72 hrs by Alamar Blue viability assay; type: functional, cell-based
[10] = biological target: T1, Caspase-1 (Homo sapiens, UniProt P29466); assay: Inhibition of caspase-1 (unknown origin)
T1 sequence (P29466 whole entry): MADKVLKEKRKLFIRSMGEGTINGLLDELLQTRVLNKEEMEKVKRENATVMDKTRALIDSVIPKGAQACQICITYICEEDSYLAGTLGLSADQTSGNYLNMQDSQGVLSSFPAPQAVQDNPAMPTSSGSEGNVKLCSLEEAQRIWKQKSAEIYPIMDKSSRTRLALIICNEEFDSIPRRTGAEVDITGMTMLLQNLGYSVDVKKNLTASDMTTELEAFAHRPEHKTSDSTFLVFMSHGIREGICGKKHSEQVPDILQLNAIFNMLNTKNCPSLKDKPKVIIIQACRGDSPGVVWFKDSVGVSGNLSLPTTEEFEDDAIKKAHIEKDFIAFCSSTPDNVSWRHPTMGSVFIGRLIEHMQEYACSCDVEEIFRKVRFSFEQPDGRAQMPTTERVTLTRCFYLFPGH

[11] = biological target: Stromelysin-1 (Homo sapiens, UniProt P08254); assay: Inhibition of MMP-3 (unknown origin)
Sequence of Stromelysin-1 (P08254 whole entry): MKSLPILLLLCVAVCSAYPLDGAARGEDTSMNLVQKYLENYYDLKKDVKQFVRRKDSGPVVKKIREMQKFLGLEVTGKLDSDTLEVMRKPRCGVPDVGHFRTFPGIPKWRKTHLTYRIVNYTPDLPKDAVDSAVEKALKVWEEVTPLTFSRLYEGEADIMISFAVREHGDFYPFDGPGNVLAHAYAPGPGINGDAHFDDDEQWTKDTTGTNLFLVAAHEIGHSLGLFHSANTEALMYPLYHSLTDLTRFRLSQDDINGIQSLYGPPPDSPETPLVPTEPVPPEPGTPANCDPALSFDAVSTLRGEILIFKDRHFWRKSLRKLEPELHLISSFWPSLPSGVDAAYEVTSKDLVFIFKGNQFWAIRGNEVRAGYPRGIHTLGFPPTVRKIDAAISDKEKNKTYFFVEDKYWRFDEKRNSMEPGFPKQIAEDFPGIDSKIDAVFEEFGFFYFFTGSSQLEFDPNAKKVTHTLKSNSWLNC

[12] = Cytotoxicity against human MOLT4 cells after 72 hrs by Alamar Blue viability assay; type: functional; details: MOLT-4, 72 h
[13] = tested on: THP-1; assay: Antiinflammatory activity in human THP1 cells assessed as suppression of LPS and TiO2-induced IL-33 production at 10 uM after 24 hrs by induced inflammasome assay; type: functional, cell-based
Outline: (§3)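 THP-1 cells stimulated with bacterial LPS plus titanium dioxide (TiO2) to drive proinflammatory cytokine output and NLRP3 inflammasome assembly. Compounds were added to the induced cells, and IL-6, IL-33, TNF-α and IL-1β production was then measured.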

[14] = tested on: Y79; assay: Cytotoxicity against human Y79 cells after 72 hrs by Alamar Blue viability assay; type: functional, cell-based; details: Y79, 72 h
[15] = Cytotoxicity against human LOXIMVI cells after 72 hrs by Alamar Blue viability assay; type: functional; details: LOX IMVI
[16] = tested on: SR; assay: Cytotoxicity against human SR cells after 72 hrs by Alamar Blue viability assay; type: functional
[17] = tested on: Y79; assay: Cytotoxicity against human Y79 cells after 96 hrs by Hoechst-staining based nuclei image analysis; type: functional, cell-based; details: Y79, 96 h
[18] = (§4) Antiinflammatory activity in human THP1 cells assessed as suppression of LPS and TiO2-induced IL-1beta production at 10 uM after 24 hrs by induced inflammasome assay; type: functional, THP-1; outline: as §3
[19] = tested on: CCRF-CEM; assay: Cytotoxicity against human CCRF-CEM cells after 96 hrs by Hoechst-staining based nuclei image analysis; type: functional
[20] = as §1; type: functional; details: RPMI-8226, 96 h
[21] = tested on: CCRF-CEM; assay: Cytotoxicity against human CCRF-CEM cells after 72 hrs by Alamar Blue viability assay; type: functional
[22] = (§5) Antiinflammatory activity in human THP1 cells assessed as suppression of LPS and TiO2-induced TNF-alpha production at 10 uM after 24 hrs by induced inflammasome assay; type: functional, THP-1; outline: as §3
[23] = as §2; type: functional; details: MOLT-4, 96 h
[24] = Cytotoxicity against human RPMI8226 cells after 72 hrs by Alamar Blue viability assay; type: functional; details: RPMI-8226, 72 h
[25] = tested on: THP-1; assay: Antiinflammatory activity in human THP1 cells assessed as suppression of LPS and TiO2-induced IL-6 production at 10 uM after 24 hrs by induced inflammasome assay; type: functional, cell-based; outline: as §3
[26] = tested on: THP-1; assay: Antiinflammatory activity in human THP1 cells assessed as suppression of LPS and TiO2-induced IL-1beta production at 100 uM after 24 hrs by induced inflammasome assay; type: functional, cell-based; outline: as §3
[27] = tested on: THP-1; assay: Antiinflammatory activity against human THP1 cells assessed as suppression of LPS and TiO2-induced IL-33 production at 100 uM after 24 hrs by induced inflammasome assay; type: functional, cell-based; outline: as §3
[28] = tested on: THP-1; assay: Antiinflammatory activity against human THP1 cells assessed as suppression of LPS and TiO2-induced IL-6 production at 100 uM after 24 hrs by induced inflammasome assay; type: functional, cell-based; outline: as §3
[29] = tested on: THP-1; assay: as §4; type: functional; outline: as §3
[30] = tested on: THP-1; assay: as §5; type: functional; outline: as §3
[31] = tested on: THP-1; assay: Antiinflammatory activity against human THP1 cells assessed as suppression of LPS and TiO2-induced TNF-alpha production at 100 uM after 24 hrs by induced inflammasome assay; type: functional, cell-based; outline: as §3

| IC50 [10] [µM] | IC50 [11] [µM] | SMILES | Activity [1] | Activity [2] | Activity [3] | Activity [4] | Activity [5] | Activity [6] | Activity [7] | Activity [8] | Activity [9] | Activity [13] | Activity [25] | also measured |
| --- | --- | --- | --- | --- | --- | --- | --- | --- | --- | --- | --- | --- | --- | --- |
| – | – | CCCCCCCCCC(=O)C[C@@H]1C2=COC(C[C@H](C)O)=CC2=CC(=O)[C@]1(C)O | inactive | inactive | inactive | inactive | inactive | inactive | inactive | inactive | inactive | – | – | – |
| 50 | 45 | CCCCCCCCCC(=O)C1=C2C=C3C=C(C[C@H](C)O)N(CCO)C=C3C(=O)[C@]2(C)OC1=O | – | – | – | – | – | – | – | – | – | – | – | – |
| 25 | 15 | CCCCCCCCCC(=O)[C@@]12O[C@@]13C1=COC(C[C@H](C)O)=CC1=CC(=O)[C@]3(C)OC2=O | – | – | – | – | – | – | – | – | – | Active | Active | GI50 [12]: 10 µM; IC50 [14]: 1.1 µM; GI50 [3]: 10 µM; GI50 [15]: 10 µM; GI50 [16]: 10 µM; IC50 [17]: 1.1 µM; Activity [18]: 95%; GI90 [19]: 10 µM; GI50 [20]: 10 µM; GI90 [21]: 10 µM; Activity [22]: 95%; GI50 [23]: 10 µM; GI50 [24]: 10 µM |
| 150 | 130 | CCCCCCCCCC(=O)[C@@H]1C(=O)O[C@@]2(C)C(=O)C=C3C=C(C[C@H](C)O)OC=C3[C@@H]12 | inactive | inactive | inactive | inactive | inactive | inactive | inactive | inactive | inactive | inactive | inactive | Activity [26]: Active; Activity [27]: Active; Activity [28]: Active; Activity [29]: inactive; Activity [30]: inactive; Activity [31]: Active |
